# Structures can show the parent of a compound that is named as a salt.
# Assays:
# Format in all cases: functional, cell-based
# [1] = system: MCF7; assay: Cytotoxicity against human MCF7 cells assessed as inhibition of cell proliferation after 72 hrs by SRB assay; conditions: MCF7, 72 h
# Outline: (§1)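 Sulforhodamine B (SRB) read-out of proliferation inhibition. Cells (A549 lung adenocarcinoma; MCF-7 breast cancer) were seeded 24 h before treatment, then exposed continuously to a range of compound concentrations for 72 h. Inhibition rates were derived from the SRB signal. Adriamycin served as the positive control.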
# [2] = system: A549; assay: Cytotoxicity against human A549 cells assessed as inhibition of cell proliferation after 72 hrs by SRB assay; conditions: A549, 72 h; outline: as §1
# [3] = system: HL-60; assay: Cytotoxicity against human HL60 cells assessed as inhibition of cell proliferation after 72 hrs by MTT assay; conditions: HL-60, 72 h
# Outline: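 HL-60 promyelocytic leukemia cells were plated 24 h ahead, then exposed continuously to varying compound concentrations for 72 h. Proliferation inhibition was determined by MTT assay. Adriamycin served as the positive control.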
Structure (SMILES),IC50 [1] [µM],IC50 [2] [µM],IC50 [3] [µM]
COc1cccc2c1C(=O)c1c(O)c3c(c(O)c1C2=O)C[C@@](O)(C(=O)CO)C[C@@H]3O[C@H]1C[C@H](N)[C@H](O)[C@H](C)O1 [DOXORUBICIN HYDROCHLORIDE],0.15,0.41,0.13
CC(C)CC(=O)O[C@H]1/C=C/C=C/C(=O)O[C@H]2[C@@H](C)C[C@@H]3[C@]2(O)[C@H](O)[C@@]2(CO)O[C@H]2[C@H]2[C@H]4OC5(c6ccccc6)O[C@@H]([C@@H](C)[C@@]23O5)[C@@]4(O)[C@](C)(O)C[C@H]2CC[C@H]1[C@H]2C [REDIOCIDE A],> 10,> 10,> 10
C[C@H]1[C@@H]2CC[C@@H]1[C@@H](OC(=O)c1ccccc1)/C=C/C=C/C(=O)O[C@H]1[C@@H](C)C[C@@H]3[C@]1(O)[C@H](O)[C@@]1(CO)O[C@H]1[C@H]1[C@H]4OC5(c6ccccc6)O[C@@H]([C@@H](C)[C@@]13O5)[C@@]4(O)[C@](C)(O)C2 [REDIOCIDE C],> 10,> 10,> 10
C=C(C)[C@@]12OC3(c4ccccc4)O[C@@H]1[C@@H]1[C@@H]4O[C@]4(C)[C@@H](O)[C@@]4(O)[C@@H](C[C@H](C)[C@@H]4O)[C@@]1(O3)[C@H](C)[C@@H]2OC(=O)c1ccccc1 [TRIGONOSIN A],> 10,> 10,> 10
C=C(C)[C@@]12OC3(c4ccccc4)O[C@@H]1[C@@H]1[C@@H]4O[C@]4(CO)[C@@H](O)[C@@]4(O)[C@@H](C[C@H](C)[C@@H]4O)[C@@]1(O3)[C@H](C)[C@@H]2OC(=O)c1ccccc1 [TRIGONOSIN B],> 10,> 10,> 10
C=C(C)[C@@]12OC3(c4ccccc4)O[C@@H]1[C@@H]1[C@H](O)[C@@](C)(O)[C@@H](O)[C@@]4(O)[C@@H](C[C@H](C)[C@@H]4O)[C@@]1(O3)[C@H](C)[C@@H]2OC(=O)c1ccccc1 [TRIGONOSIN C],> 10,> 10,> 10
C=C(C)[C@@]1(OC(=O)c2ccccc2)[C@H](OC(C)=O)[C@@H]2[C@H](OC(C)=O)[C@]3(C)O[C@@]4([C@@H]3O)[C@@H](O)[C@@H](C)C[C@H]4[C@@]2(O)[C@H](C)[C@@H]1OC(C)=O [TRIGONOSIN D],> 10,> 10,> 10
C[C@H]1[C@@H]2CC[C@@H]1[C@H](OC(=O)c1ccccc1)/C=C/C=C/C(=O)O[C@H]1[C@@H](C)C[C@@H]3[C@]1(O)[C@H](O)[C@@]1(CO)O[C@H]1[C@H]1[C@H]4OC5(c6ccccc6)O[C@@H]([C@@H](C)[C@@]13O5)[C@@]4(O)[C@](C)(O)C2 [TRIGONOSIN E],> 10,> 10,> 10
C[C@H]1[C@@H]2CC[C@@H]1[C@@H](OC(=O)c1ccccc1)/C=C/C=C\C(=O)O[C@H]1[C@@H](C)C[C@@H]3[C@]1(O)[C@H](O)[C@@]1(CO)O[C@H]1[C@H]1[C@H]4OC5(c6ccccc6)O[C@@H]([C@@H](C)[C@@]13O5)[C@@]4(O)[C@](C)(O)C2 [TRIGONOSIN F],> 10,> 10,> 10
C=C(C)[C@@]12OC3(c4ccccc4)O[C@@H]1[C@@H]1[C@@H]4O[C@]4(C)[C@@H](O)[C@]4(O)C(=O)C(C)=C[C@H]4[C@@]1(O3)[C@H](C)[C@@H]2OC(=O)c1ccccc1 [TRIGOXYPHIN A],> 10,> 10,> 10
C=C(C)[C@@]12OC3(c4ccccc4)O[C@@H]1[C@@H]1[C@@H]4O[C@]4(C)[C@@H](O)[C@]4(O)C(=O)[C@@H](C)C[C@H]4[C@@]1(O3)[C@H](C)[C@@H]2OC(=O)c1ccccc1 [TRIGOXYPHIN B],> 10,> 10,> 10
